From ChEMBL document CHEMBL3588757, “Structure-based design, synthesis and biological testing of piperazine-linked bis-epipodophyllotoxin etoposide analogs” (Bioorg Med Chem, 2015)
Activity calls are given as the source filed them. The calls are words filed in the database; no cut-off is given here.

What was measured:
[1] = system: SNB-19; test: Cytotoxicity against human SNB19 cells assessed as cell growth at 5 uM by SRB assay; assay type: functional; conditions: read-out: Activity
[2] = system: NCI-H322M; test: Cytotoxicity against human NCI-H322M cells assessed as cell growth at 0.05 uM by SRB assay; assay type: functional; conditions: read-out: Activity
[3] = system: CAKI-1; test: Cytotoxicity against human Caki1 cells assessed as cell growth at 0.005 uM by SRB assay; assay type: functional; conditions: read-out: Activity
[4] = Cytotoxicity against human NCI-ADR-RES cells assessed as cell growth at 0.005 uM by SRB assay; assay type: functional; conditions: read-out: Activity
[5] = system: MDA-MB-468; test: Cytotoxicity against human MDA-MB-468 cells assessed as cell growth at 50 uM by SRB assay; assay type: functional; conditions: read-out: Activity
[6] = Cytotoxicity against human Hs578T cells assessed as cell growth at 0.05 uM by SRB assay; assay type: functional; conditions: Hs-578T, read-out: Activity
Summary of the method: (§1)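 Measured in the NCI-60 human tumour cell line panel using five-dose testing. Growth was recorded at each dose for each cell line, and a GI50 was derived for each line.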

[7] = system: MCF7; test: Cytotoxicity against human MCF7 cells assessed as cell growth at 0.5 uM by SRB assay; assay type: functional; conditions: read-out: Activity
[8] = system: KM12; test: Cytotoxicity against human KM12 cells assessed as cell growth at 50 uM by SRB assay; assay type: functional; conditions: read-out: Activity
[9] = system: HL-60(TB); test: Cytotoxicity against human HL-60(TB) cells assessed as cell growth at 5 uM by SRB assay; assay type: functional; conditions: read-out: Activity; summary of the method: as §1
[10] = system: SF-295; test: Cytotoxicity against human SF295 cells assessed as cell growth at 0.5 uM by SRB assay; assay type: functional; conditions: read-out: Activity
[11] = system: PC-3; test: Cytotoxicity against human PC3 cells assessed as cell growth at 0.5 uM by SRB assay; assay type: functional; conditions: read-out: Activity
[12] = system: UO-31; test: Cytotoxicity against human UO31 cells assessed as cell growth at 50 uM by SRB assay; assay type: functional; conditions: read-out: Activity
[13] = system: MDA-MB-468; test: Cytotoxicity against human MDA-MB-468 cells assessed as cell growth at 0.05 uM by SRB assay; assay type: functional; conditions: read-out: Activity
[14] = system: LOX IMVI; test: Cytotoxicity against human LOXIMVI cells assessed as cell growth at 5 uM by SRB assay; assay type: functional; conditions: read-out: Activity
[15] = system: K562; test: Induction of DNA double strand breaks in human K562 cells assessed as increase in gamma-H2AX level at 25 uM after 4 hrs by chemiluminescence analysis; assay type: functional, cell-based
Summary of the method: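 K562 cells (3.4 × 10^5/mL) exposed 4 h at 37 °C to 25 µM drug or DMSO. Lysed in Tris pH 6.7/SDS buffer; 50 µg protein on 14% SDS-PAGE, PVDF blot. Rabbit anti-γH2AX (1:1000, overnight), GAPDH loading control, HRP secondary. Chemiluminescence imaged by CCD.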

[16] = system: M14; test: Cytotoxicity against human M14 cells assessed as cell growth at 5 uM by SRB assay; assay type: functional; conditions: read-out: Activity
[17] = system: TK-10; test: Cytotoxicity against human TK10 cells assessed as cell growth at 0.5 uM by SRB assay; assay type: functional; conditions: read-out: Activity
[18] = system: NCI-H322M; test: Cytotoxicity against human NCI-H322M cells assessed as cell growth at 0.5 uM by SRB assay; assay type: functional; conditions: read-out: Activity
[19] = system: SNB-75; test: Cytotoxicity against human SNB75 cells assessed as cell growth at 0.005 uM by SRB assay; assay type: functional; conditions: read-out: Activity
[20] = system: IGROV-1; test: Cytotoxicity against human IGROV1 cells by SRB assay; assay type: functional
Summary of the method: (§2)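 NCI-60 panel screen; 5-dose testing giving GI50 per cell line, plus a single 10 µM one-dose test. Method details not given beyond the NCI screen.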

[21] = Cytotoxicity against human Hs578T cells assessed as cell growth at 0.5 uM by SRB assay; assay type: functional; conditions: Hs-578T, read-out: Activity; summary of the method: as §1
[22] = system: KM12; test: Cytotoxicity against human KM12 cells assessed as cell growth at 0.5 uM by SRB assay; assay type: functional; conditions: read-out: Activity
[23] = system: IGROV-1; test: Cytotoxicity against human IGROV1 cells assessed as cell growth at 5 uM by SRB assay; assay type: functional; conditions: read-out: Activity
[24] = system: UACC-62; test: Cytotoxicity against human UACC62 cells assessed as cell growth at 50 uM by SRB assay; assay type: functional; conditions: read-out: Activity
[25] = system: NCI-H460; test: Cytotoxicity against human NCI-H460 cells assessed as cell growth at 0.05 uM by SRB assay; assay type: functional; conditions: read-out: Activity
[26] = system: HCT-15; test: Cytotoxicity against human HCT15 cells assessed as cell growth at 0.05 uM by SRB assay; assay type: functional; conditions: read-out: Activity; summary of the method: as §1
[27] = system: OVCAR-5; test: Cytotoxicity against human OVCAR5 cells assessed as cell growth at 0.005 uM by SRB assay; assay type: functional; conditions: read-out: Activity
[28] = system: NCI-H226; test: Cytotoxicity against human NCI-H226 cells assessed as cell growth at 0.005 uM by SRB assay; assay type: functional; conditions: read-out: Activity
[29] = system: U-251; test: Cytotoxicity against human U251 cells assessed as cell growth at 50 uM by SRB assay; assay type: functional; conditions: read-out: Activity
[30] = system: RXF 393; test: Cytotoxicity against human RXF393 cells assessed as cell growth at 0.005 uM by SRB assay; assay type: functional; conditions: read-out: Activity
[31] = system: MDA-MB-231; test: Cytotoxicity against human MDA-MB-231/ATCC cells assessed as cell growth at 50 uM by SRB assay; assay type: functional; conditions: read-out: Activity
[32] = system: A549; test: Cytotoxicity against human A549/ATCC cells assessed as cell growth at 0.5 uM by SRB assay; assay type: functional; conditions: read-out: Activity
[33] = system: OVCAR-4; test: Cytotoxicity against human OVCAR4 cells by SRB assay; assay type: functional; summary of the method: as §2
[34] = system: LOX IMVI; test: Cytotoxicity against human LOXIMVI cells assessed as cell growth at 0.5 uM by SRB assay; assay type: functional; conditions: read-out: Activity
[35] = system: NCI-H522; test: Cytotoxicity against human NCI-H522 cells assessed as cell growth at 50 uM by SRB assay; assay type: functional; conditions: read-out: Activity
[36] = system: 786-0; test: Cytotoxicity against human 786-0 cells assessed as cell growth at 0.05 uM by SRB assay; assay type: functional; conditions: read-out: Activity
[37] = system: ACHN; test: Cytotoxicity against human ACHN cells assessed as cell growth at 0.5 uM by SRB assay; assay type: functional; conditions: read-out: Activity
[38] = system: MOLT-4; test: Cytotoxicity against human MOLT4 cells assessed as cell growth at 50 uM by SRB assay; assay type: functional; conditions: read-out: Activity
[39] = system: K562; test: Relative resistance, ratio of IC50 for etoposide-resistant human K/VP.5 cells to IC50 for human K562 cells; assay type: functional
[40] = system: SK-MEL-2; test: Cytotoxicity against human SK-MEL-2 cells assessed as cell growth at 0.05 uM by SRB assay; assay type: functional; conditions: read-out: Activity
[41] = system: NCI-H322M; test: Cytotoxicity against human NCI-H322M cells by SRB assay; assay type: functional; summary of the method: as §2
[42] = system: MCF7; test: Cytotoxicity against human MCF7 cells assessed as cell growth at 5 uM by SRB assay; assay type: functional; conditions: read-out: Activity
[43] = system: OVCAR-4; test: Cytotoxicity against human OVCAR4 cells assessed as cell growth at 0.005 uM by SRB assay; assay type: functional; conditions: read-out: Activity
[44] = read-out: LC50 (the source's name)
[45] = read-out: pLC50 (the source's name) (converted)

Structure (SMILES): COc1cc([C@@H]2c3cc4c(cc3[C@@H](NC(=O)CN3CCN(CCCCCCCCCCN5CCN(CC(=O)N[C@@H]6c7cc8c(cc7[C@@H](c7cc(OC)c(O)c(OC)c7)[C@H]7C(=O)OC[C@@H]76)OCO8)CC5)CC3)[C@H]3COC(=O)[C@H]23)OCO4)cc(OC)c1O
- growth at 5 µM [1]: -81%
- growth at 0.05 µM [2]: 92%
- growth at 0.005 µM [3]: 93%
- growth at 0.005 µM [4]: 97%
- growth at 50 µM [5]: -69%
- growth at 0.05 µM [6]: 95%
- growth at 0.5 µM [7]: 30%
- growth at 50 µM [8]: -31%
- growth at 5 µM [9]: -44%
- growth at 0.5 µM [10]: 61%
- growth at 0.5 µM [11]: 61%
- growth at 50 µM [12]: -100%
- growth at 0.05 µM [13]: 99%
- growth at 5 µM [14]: -80%
- Activity [15]: Active
- growth at 5 µM [16]: -36%
- growth at 0.5 µM [17]: 96%
- growth at 0.5 µM [18]: 45%
- growth at 0.005 µM [19]: 95%
- GI50 ([20]; read-out: GI50): 360 nM
- CC50 [20, 44]: > 50000 nM
- TGI ([20]; read-out: TGI): 7590 nM
- GI50 ([20]; read-out: pGI50 (converted)): 363 nM
- CC50 [20, 45]: > 50100 nM
- TGI ([20]; read-out: pTGI (converted)): 7590 nM
- growth at 0.5 µM [21]: 77%
- growth at 0.5 µM [22]: 74%
- growth at 5 µM [23]: 9%
- growth at 50 µM [24]: -30%
- growth at 0.05 µM [25]: 90%
- growth at 0.05 µM [26]: 80%
- growth at 0.005 µM [27]: 95%
- growth at 0.005 µM [28]: 92%
- growth at 50 µM [29]: -79%
- growth at 0.005 µM [30]: 88%
- growth at 50 µM [31]: -54%
- growth at 0.5 µM [32]: 9%
- GI50 ([33]; read-out: GI50): 911 nM
- CC50 [33, 44]: 14100 nM
- TGI ([33]; read-out: TGI): 2730 nM
- GI50 ([33]; read-out: pGI50 (converted)): 912 nM
- CC50 [33, 45]: 14100 nM
- TGI ([33]; read-out: pTGI (converted)): 2750 nM
- growth at 0.5 µM [34]: 21%
- growth at 50 µM [35]: -55%
- growth at 0.05 µM [36]: 89%
- growth at 0.5 µM [37]: 41%
- growth at 50 µM [38]: -100%
- Ratio IC50 [39]: 2.6
- growth at 0.05 µM [40]: 89%
- GI50 ([41]; read-out: GI50): 387 nM
- CC50 [41, 44]: > 50000 nM
- TGI ([41]; read-out: TGI): 1640 nM
- GI50 ([41]; read-out: pGI50 (converted)): 389 nM
- CC50 [41, 45]: > 50100 nM
- TGI ([41]; read-out: pTGI (converted)): 1620 nM
- growth at 5 µM [42]: 18%
- growth at 0.005 µM [43]: 98%
